Active and inactive are the calls of the source. No cut-off for these calls is given here.
How the values were obtained:
HCT-116 = assay: Cytotoxicity against human HCT116 cells assessed as reduction in cell growth after 72 hrs by MTT assay; type: cell-based; details: HCT-116, 72 h
SW480 = assay: Cytotoxicity against human SW480 cells assessed as reduction in cell growth after 72 hrs by MTT assay; type: cell-based; details: SW480, 72 h
NCM460 = assay: Cytotoxicity against human NCM460 cells assessed as reduction in cell growth after 72 hrs by MTT assay; type: cell-based; details: NCM460, 72 h
Chorioallantoic membrane [1] = assay: Antiangiogenic activity in Leghorn chicken fertilized egg chorioallantoic membrane at 10 nM/egg measured after 48 hrs by CAM assay; type: functional, tissue-based; details: Gallus gallus
Procedure, shortened: (§1)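 Fertile Leghorn eggs incubated at 37.8°C, 40% humidity; window opened on day 7; compound, sunitinib or 0.9% NaCl mixed with DMSO applied on filter paper onto CAM; 48 h incubation, methanol fixation, photography; nascent vessels counted.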

Mus musculus = assay: Antiangiogenic activity in Matrigel plug angiogenic Balb/c mouse model assessed as impaired vascularization by measuring loss of red colour in VEGF-supplemented matrigel at 20 to 60 mg/kg, sc measured after 15 days; type: functional, organism-based
Procedure, shortened: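 Balb/c nude mice (6–8 weeks), three groups, injected subcutaneously with 400 μL Matrigel alone or with VEGF (250 ng/mL) and/or compound; after 15 days plugs removed, weighed and photographed.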

HUVEC [2] = assay: Antiangiogenic activity against VEGF-induced HUVEC assessed as inhibition of cell proliferation preincubated for 30 mins followed by VEGF addition measured after 24 hrs by MTT assay; type: functional, cell-based; details: Homo sapiens
Procedure, shortened: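 HUVECs seeded 24 h, starved 16 h in M200 with 2% FBS, pretreated 30 min with compound at 0.1, 1, 10, 20 or 40 μM, then stimulated with VEGF (25 ng/mL) for 24 h; viability read by MTT; IC50 determined.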

HUVEC [3] = assay: Antiangiogenic activity against HUVEC assessed as inhibition of cell proliferation measured […] by MTT assay; type: functional, cell-based; details: Homo sapiens, 0.5 h
Chorioallantoic membrane [4] = assay: Antiangiogenic activity in Leghorn chicken fertilized egg chorioallantoic membrane measured after 48 hrs by CAM assay; type: functional, tissue-based; details: Gallus gallus; procedure, shortened: as §1

| SMILES | IC50 (HCT-116) [µM] | IC50 (SW480) [µM] | IC50 (NCM460) [µM] | Activity (Chorioallantoic membrane [1]) | Activity (Mus musculus) | IC50 (HUVEC [2]) [µM] | IC50 (HUVEC [3]) [µM] | Activity (Chorioallantoic membrane [4]) |
| --- | --- | --- | --- | --- | --- | --- | --- | --- |
| O=C(NCc1ccccc1)c1cccc(/C=C2\CC(=O)N(c3ccccc3)C2=O)c1 | > 100 | > 100 | > 100 | Active | – | – | – | – |
| O=C(Nc1ccc(OC(F)F)cc1)c1cccc(/C=C2\CC(=O)N(c3ccccc3)C2=O)c1 | > 100 | > 100 | > 100 | – | – | – | – | – |
| COc1ccc(NC(=O)c2cccc(CC3CC(=O)N(c4ccc(C)cc4)C3=O)c2)cc1 (stereo not given) | > 100 | > 100 | > 100 | – | Active | – | – | – |
| O=C(Nc1ccc(Cl)cc1)c1cccc(/C=C2\CC(=O)N(c3ccccc3)C2=O)c1 | > 100 | > 100 | > 100 | Active | – | – | – | – |
| CCCCN1C(=O)C/C(=C\c2cccc(C(=O)Nc3cccc(CC)c3)c2)C1=O | 75.3 | 83.2 | > 100 | – | – | – | – | – |
| CCc1ccc(NC(=O)c2cccc(/C=C3\CC(=O)N(c4ccccc4)C3=O)c2)cc1 | > 100 | > 100 | > 100 | – | – | – | – | – |
| CCN(CC)CCNC(=O)c1c(C)[nH]c(/C=C2\C(=O)Nc3ccc(F)cc32)c1C [SUNITINIB] | – | – | – | – | – | 3.63 | 6.46 | Active |
| CCOc1ccc(NC(=O)c2cccc(/C=C3\CC(=O)N(Cc4ccccc4)C3=O)c2)cc1 | 41.7 | 73.2 | > 100 | – | – | – | – | – |
| O=C(c1cccc(/C=C2\CC(=O)N(c3ccccc3)C2=O)c1)N1CCCC1 | > 100 | > 100 | > 100 | Active | – | – | – | – |
| COc1ccc(NC(=O)c2cccc(/C=C3\CC(=O)N(c4ccccc4)C3=O)c2)c(C)c1 | > 100 | > 100 | > 100 | – | – | – | – | – |
| CCCCNC(=O)c1cccc(/C=C2\CC(=O)N(Cc3ccccc3)C2=O)c1 | 95 | > 100 | > 100 | – | – | – | – | – |
| COc1ccc(NC(=O)c2cccc(/C=C3\CC(=O)N(c4ccccc4)C3=O)c2)cc1 | > 100 | > 100 | > 100 | Active | – | – | – | – |
| O=C(c1cccc(/C=C2\CC(=O)N(c3ccccc3)C2=O)c1)N1CCOCC1 | > 100 | > 100 | > 100 | Active | – | – | – | – |
| O=C(Nc1cccc(F)c1)c1cccc(/C=C2\CC(=O)N(c3ccccc3)C2=O)c1 | > 100 | > 100 | > 100 | – | – | – | – | – |
| Cc1ccc(N2C(=O)C/C(=C\c3cccc(C(=O)Nc4ccc(Cl)cc4)c3)C2=O)cc1 | > 100 | > 100 | > 100 | – | – | – | – | – |
| O=C(Nc1ccc(Cl)cc1)c1cccc(/C=C2\CC(=O)N(Cc3ccccc3)C2=O)c1 | > 100 | > 100 | > 100 | – | – | – | – | – |

| SMILES | IC50 (HCT-116) [µM] | IC50 (SW480) [µM] | IC50 (NCM460) [µM] | Activity (Chorioallantoic membrane [1]) | Activity (Mus musculus) | IC50 (HUVEC [2]) [µM] | IC50 (HUVEC [3]) [µM] | Activity (Chorioallantoic membrane [4]) |
| --- | --- | --- | --- | --- | --- | --- | --- | --- |
| CCc1cccc(NC(=O)c2cccc(/C=C3\CC(=O)N(c4ccccc4)C3=O)c2)c1 | 81.2 | 88.6 | > 100 | – | – | – | – | – |
| Cc1cccc(NC(=O)c2cccc(/C=C3\CC(=O)N(c4ccccc4)C3=O)c2)c1 | > 100 | > 100 | > 100 | – | – | – | – | – |
| Cc1ccc(NC(=O)c2cccc(/C=C3\CC(=O)N(c4ccccc4)C3=O)c2)cc1C | > 100 | > 100 | > 100 | – | – | – | – | – |
| CCc1cccc(NC(=O)c2cccc(/C=C3\CC(=O)N(c4ccc(C)cc4)C3=O)c2)c1 | 41.5 | 65.3 | > 100 | – | – | – | – | – |
| O=C(Nc1ccccc1)c1cccc(/C=C2\CC(=O)N(c3ccccc3)C2=O)c1 | > 100 | > 100 | > 100 | – | – | – | – | – |
| CCOc1ccc(NC(=O)c2cccc(/C=C3\CC(=O)N(c4ccccc4)C3=O)c2)cc1 | 84.8 | 91.5 | > 100 | – | – | – | – | – |
| O=C(Nc1ccc(F)cc1)c1cccc(/C=C2\CC(=O)N(c3ccccc3)C2=O)c1 | > 100 | > 100 | > 100 | – | – | – | – | – |
| O=C(NC1CCCCC1)c1cccc(/C=C2\CC(=O)N(c3ccccc3)C2=O)c1 | > 100 | > 100 | > 100 | Active | – | – | – | – |
| CSc1cccc(NC(=O)c2cccc(/C=C3\CC(=O)N(c4ccccc4)C3=O)c2)c1 | 65.2 | 74.3 | > 100 | – | – | – | – | – |
| Cc1ccc(NC(=O)c2cccc(/C=C3\CC(=O)N(c4ccccc4)C3=O)c2)cc1 | > 100 | > 100 | > 100 | – | – | – | – | – |
| Cc1ccc(N2C(=O)C/C(=C\c3cccc(C(=O)Nc4cccc(F)c4)c3)C2=O)cc1 | > 100 | 96.9 | > 100 | – | – | – | – | – |
| CCCCCN1C(=O)C/C(=C\c2cccc(C(=O)Nc3ccc(OC)cc3)c2)C1=O | > 100 | > 100 | > 100 | – | – | – | – | – |
| CCc1cccc(NC(=O)c2cccc(/C=C3\CC(=O)N(Cc4ccccc4)C3=O)c2)c1 | 80.6 | 91.5 | > 100 | – | – | – | – | – |
| COc1cc(NC(=O)c2cccc(/C=C3\CC(=O)N(c4ccccc4)C3=O)c2)cc(OC)c1OC | > 100 | > 100 | > 100 | – | – | – | – | – |
| COc1ccc(OC)c(NC(=O)c2cccc(/C=C3\CC(=O)N(c4ccccc4)C3=O)c2)c1 | > 100 | > 100 | > 100 | – | – | – | – | – |

— ChEMBL document CHEMBL4396917, “Synthesis and biological evaluation of novel benzylidene-succinimide derivatives as noncytotoxic antiangiogenic inhibitors with anticolorectal cancer activity in vivo” (Eur J Med Chem, 2019)
